Experimental findings from ChEMBL document CHEMBL1156535, “Thiocarbamates as non-nucleoside HIV-1 reverse transcriptase inhibitors. Part 1: Parallel synthesis, molecular modelling and structure-activity relationship studies on O-[2-(hetero)arylethyl]-N-phenylthiocarbamates” (Bioorg Med Chem, 2008) are described below.

Data set [1] is described as follows: Cytotoxicity against human MT4 cells by MTT assay. It is filed as cell-based. In a few lines:
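Mock-infected MT-4 cells; viability by MTT method; CC50 taken as concentration reducing viability by 50%. Mean of three separate experiments, variation among triplicates under 10%.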

For data set [2], the system named is Human immunodeficiency virus 1. The experiment in a line: Antiretroviral activity against HIV1 in human MT4 cells assessed as reduction in virus-induced cytopathogenicity by MTT assay. It is filed as functional, organism-based. Particulars: Human immunodeficiency virus 1, MT4. In a few lines:
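MT-4 cells infected with HIV-1; MTT read-out of viability; EC50 taken as concentration giving 50% protection from virus-induced cytopathogenicity. Mean of three separate experiments, variation among triplicates under 10%.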

Data set [3] is described as follows: Selectivity index, ratio of CC50 for human MT4 cells to EC50 for HIV1. Particulars: read-out: Ratio CC50/EC50. The class given is toxicity, cell-based.
The test system of data set [4] is HIV-1 Y181C mutant (Human immunodeficiency virus 1). The data set can be described thus: Antiviral activity against HIV1 with reverse transcriptase Y181C mutation in human MT4 cells assessed as reduction of virus-induced cytopathogenicity by MTT assay. Particulars: Human immunodeficiency virus 1, MT4.
Data set [5] deals with HIV-1 K103N/Y181C mutant (Human immunodeficiency virus 1). The experiment in a line: Antiviral activity against HIV1 with reverse transcriptase K103N/Y181C mutation in human MT4 cells assessed as reduction of virus-induced cytopathogenicity by MTT assay. Particulars: for EC50: Human immunodeficiency virus 1, MT4.
Data set [6] deals with Human immunodeficiency virus 1. The data set can be described thus: Antiviral activity against HIV1 in human C8166 cells assessed as reduction of p24 antigen level. The class given is functional, organism-based. Particulars: Human immunodeficiency virus 1, C8166. Put shortly:
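C8166 cultures infected with HIV-1; p24 antigen levels measured; EC90 taken as dose lowering p24 by 90%.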

Active and inactive are the calls of the source. The calls are words filed in the database; no cut-off is given here. A value given as a limit tells only on which side of the number the result lay.

`S=C(Nc1ccc(Cl)c(Cl)c1)OCCc1ccccn1` returned a CC50 in data set [1] of 40 µM. Besides, the EC50 in data set [2] amounted to 0.2 µM. In data set [3], the selectivity ratio turned out to be 200.

On to `S=C(Nc1ccc(I)cc1)OCCc1ccccn1`, for which the CC50 in data set [1] was found to be 34 µM. Moreover, the EC50 in data set [2] was 0.5 µM. In addition, the selectivity ratio in data set [3] was found to be 68.

`Fc1ccc(F)c(NC(=S)OCCc2ccccn2)c1`: the CC50 in data set [1] was above 100 µM. Moreover, the EC50 in data set [2] was 9 µM. Moreover, in data set [3], the selectivity ratio was above 11.

`S=C(Nc1ccc(Cl)cc1)OCCc1ccncc1`: it took 70 µM to reach half-maximal cytotoxicity in data set [1] (CC50). Besides, the EC50 in data set [2] is above 70 µM. Besides, the selectivity ratio in data set [3] was below 1.

In turn, `Cc1ccccc1NC(=S)OCCc1ccccn1` showed a half-maximal cytotoxic concentration (CC50) in data set [1] above 100 µM. Besides, the EC50 in data set [2] came to 69 µM. Moreover, the selectivity ratio in data set [3] was above 1.4.

`S=C(Nc1ccc(Cl)cc1)OCCc1ccccc1` had a CC50 in data set [1] above 100 µM. Further, the half-maximal effective concentration (EC50) in data set [2] stood at 0.5 µM. Besides, the selectivity ratio in data set [3] is above 200.

As for `O=[N+]([O-])c1ccc(NC(=S)OCCc2ccccc2)cc1`, the cytotoxic concentration (CC50) in data set [1] was above 100 µM. In data set [2], the 50% effective concentration (EC50) was 0.9 µM. In data set [3], the selectivity ratio is above 111.

With `S=C(Nc1ccccc1)OCCc1ccccc1`, the concentration giving a half-maximal response (EC50) in data set [2] came out at 6 µM. Besides, the selectivity ratio in data set [3] turned out to be 17.

In data set [1], `O=[N+]([O-])c1cc(NC(=S)OCCc2ccccn2)ccc1Cl` yielded a 50% cytotoxic concentration (CC50) of 41 µM. The EC50 in data set [2] was determined as 0.1 µM. The selectivity ratio in data set [3] turned out to be 410.

As for `Fc1cccc(F)c1NC(=S)OCCc1ccccn1`, in data set [1], the CC50 was above 100 µM. Besides, the EC50 in data set [2] worked out at 38 µM. The selectivity ratio in data set [3] is above 2.6.

As to `S=C(Nc1cccc(Cl)c1)OCCc1ccccn1`, the CC50 in data set [1] was found to be 47 µM. Also, the concentration for a half-maximal effect (EC50) in data set [2] worked out at 1.4 µM. Also, the selectivity ratio in data set [3] came to 34.

Take `Cc1ccc(NC(=S)OCCc2ccccn2)cc1`: it took 75 µM to reach half-maximal cytotoxicity in data set [1] (CC50). For the same molecule, the EC50 in data set [2] was determined as 1.7 µM. Besides, the selectivity ratio in data set [3] is 44.

In the case of `S=C(Nc1ccccc1)OCCc1cccs1`, in data set [1], the CC50 is above 100 µM. The EC50 in data set [2] worked out at 14 µM. The selectivity ratio in data set [3] was above 7.1.

`CC(C)c1ccc(NC(=S)OCCc2ccccn2)cc1` showed a CC50 in data set [1] of 45 µM. In data set [2], the concentration giving a half-maximal response (EC50) is above 45 µM. Besides, the selectivity ratio in data set [3] was below 1.

As for `Cc1ccc(NC(=S)OCCc2ccncc2)cc1`, in data set [1], the CC50 is above 100 µM. For the same molecule, in data set [2], the half-maximal effective concentration (EC50) was found to be 63 µM. Moreover, the selectivity ratio in data set [3] is above 1.6.

In turn, `COc1ccc(NC(=S)OCCc2ccncc2)cc1` had a CC50 in data set [1] of 59 µM. The EC50 in data set [2] was above 59 µM. In addition, in data set [3], the selectivity ratio was below 1.

The molecule `Fc1cccc(NC(=S)OCCc2ccccn2)c1` yielded a CC50 in data set [1] of at least 100 µM. Besides, in data set [2], the EC50 came out at 1.1 µM. Also, the selectivity ratio in data set [3] is at least 91.

`Fc1ccc(NC(=S)OCCc2ccccn2)cc1` showed a 50% cytotoxic concentration (CC50) in data set [1] above 100 µM. The 50% effective concentration (EC50) in data set [2] is 1.2 µM. The selectivity ratio in data set [3] was above 83.

On to `O=C1Nc2ccc(Cl)cc2[C@@](C#CC2CC2)(C(F)(F)F)O1` [EFAVIRENZ], for which the figures for the EC50 in data set [4] and in data set [5] were 0.01 µM and 0.04 µM, respectively.

`Fc1cc(F)cc(NC(=S)OCCc2ccccn2)c1` came in with a CC50 in data set [1] above 100 µM. Also, the concentration for a half-maximal effect (EC50) in data set [2] is 9 µM. Further, the selectivity ratio in data set [3] is above 11.

With `S=C(NCCc1ccccn1)Nc1ccc(Br)cn1` [TROVIRDINE], the selectivity ratio in data set [3] was 3000. Moreover, the 90% effect concentration (EC90) in data set [6] stood at 0.015 µM.

As for `FC(F)(F)c1ccc(NC(=S)OCCc2ccccn2)cc1`, the cytotoxic concentration (CC50) in data set [1] worked out at 50 µM. In addition, in data set [2], the EC50 worked out at 13 µM. In data set [3], the selectivity ratio came out at 3.8.

The molecule `S=C(Nc1ccc(Br)cc1)OCCc1ccccn1` gave a cytotoxic concentration (CC50) in data set [1] of 37 µM. For the same molecule, the concentration giving a half-maximal response (EC50) stood at 0.2 µM in data set [2] and 20 µM in data set [4]. Further, the selectivity ratio in data set [3] was determined as 185. The result in data set [5] was inactive.

Molecule `S=C(Nc1ccc(Cl)cc1Cl)OCCc1ccccn1` gave a CC50 in data set [1] above 100 µM. In data set [2], the EC50 was determined as 2.9 µM. In data set [3], the selectivity ratio was above 34.

`Cc1cccc(NC(=S)OCCc2ccccn2)c1` came in with a 50% cytotoxic concentration (CC50) in data set [1] above 100 µM. The EC50 in data set [2] amounted to 7.7 µM. Moreover, the selectivity ratio in data set [3] was above 13.

Molecule `Cc1ccc(NC(=S)OCCc2ccccc2)cc1` gave a half-maximal cytotoxic concentration (CC50) in data set [1] above 100 µM. In data set [2], the half-maximal effective concentration (EC50) came out at 4.3 µM. Further, the selectivity ratio in data set [3] is above 23.

`CC(=O)c1ccc(NC(=S)OCCc2ccccn2)cc1` gave a 50% cytotoxic concentration (CC50) in data set [1] of at least 100 µM. The EC50 in data set [2] was above 100 µM.

`Cc1ccc(NC(=S)OCCc2ccccn2)cc1Cl`: the CC50 in data set [1] came out at 59 µM. In addition, the concentration giving a half-maximal response (EC50) in data set [2] amounted to 0.7 µM. Besides, the selectivity ratio in data set [3] was 84.

Turning to `CCc1ccc(NC(=S)OCCc2ccccn2)cc1`, the CC50 in data set [1] is 44 µM. Further, the concentration giving a half-maximal response (EC50) in data set [2] is 10 µM. In addition, in data set [3], the selectivity ratio came out at 4.4.

The molecule `COc1ccc(NC(=S)OCCc2ccccn2)cc1` showed a 50% cytotoxic concentration (CC50) in data set [1] of 48 µM. The half-maximal effective concentration (EC50) in data set [2] turned out to be 5.6 µM. In data set [3], the selectivity ratio stood at 8.6.

In turn, `O=[N+]([O-])c1cccc(NC(=S)OCCc2ccccn2)c1` gave a half-maximal cytotoxic concentration (CC50) in data set [1] of 100 µM. The results for the EC50 in data set [2], in data set [4] and in data set [5] were 1.6 µM, 87 µM and 91 µM, respectively. The selectivity ratio in data set [3] came out at 63.

`COc1ccc(NC(=S)OCCc2ccccc2)cc1`: the EC50 in data set [2] worked out at 17 µM. Also, the selectivity ratio in data set [3] is 2.1.

As to `S=C(Nc1ccc(Cl)cc1)OCCc1ccccn1`, half-maximal cytotoxicity in data set [1] (CC50) was put at 52 µM. Moreover, the EC50 in data set [2] came out at 0.1 µM. For the same molecule, the selectivity ratio in data set [3] was determined as 520.

In turn, `O=[N+]([O-])c1ccc(NC(=S)OCCc2ccccn2)cc1` showed a CC50 in data set [1] above 100 µM. Moreover, the concentration for a half-maximal effect (EC50) in data set [2] is 0.7 µM. Besides, in data set [3], the selectivity ratio is above 143. The EC90 in data set [6] worked out at 0.8 µM.

In the case of `S=C(Nc1ccccc1)OCCc1ccccn1`, the CC50 in data set [1] was above 100 µM. For the same molecule, the EC50 in data set [2] is 7.4 µM. Further, the selectivity ratio in data set [3] was above 14.

With `CN(C)c1ccc(NC(=S)OCCc2ccccn2)cc1`, the half-maximal cytotoxic concentration (CC50) in data set [1] amounted to 60 µM. Also, the EC50 in data set [2] is above 60 µM. In addition, in data set [3], the selectivity ratio was below 1.

In data set [1], `O=[N+]([O-])c1ccc(NC(=S)OCCc2ccncc2)cc1` displayed a CC50 above 100 µM. Also, the EC50 in data set [2] is above 100 µM.

The molecule `FC(F)(F)c1cc(NC(=S)OCCc2ccccn2)ccc1Cl` returned a CC50 in data set [1] of 42 µM. Further, the EC50 in data set [2] amounted to 5.5 µM. Besides, in data set [3], the selectivity ratio worked out at 7.6.

With `N#Cc1ccc(NC(=S)OCCc2ccccn2)cc1`, the CC50 in data set [1] was 45 µM. In addition, the EC50 in data set [2] worked out at 0.2 µM. Moreover, the selectivity ratio in data set [3] was determined as 225.

On to `S=C(Nc1ccccc1Cl)OCCc1ccccn1`, for which the cytotoxic concentration (CC50) in data set [1] is above 100 µM. For the same molecule, in data set [2], the 50% effective concentration (EC50) came to 43 µM. In addition, the selectivity ratio in data set [3] was above 2.3.
